RGS4 pot – RGS4 potentiation or activation; HEK293 M3R/inducible RGS4, carbachol calcium flux Fluo4; hits give low values; B-score at 10 µM; 310,000 compounds, 0.92% hits; AID 463111;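 active means B-score of the integrated calcium signal more than 4 SD below the library mean, with starting fluorescence not abnormally high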;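 further: negative B-score means reduced calcium response which marks RGS4 activation or potentiation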
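Also added: carbachol at ECmax as muscarinic agonist stimulus; Assay system: HEK293 cells with stable M3R and inducible RGS4; Timing: overnight RGS4 induction, 30 min dye load 37 °C, 20 min compound RT; Measured by: Fluo4-AM (2 µM) calcium-flux fluorescence, kinetic read.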
RGS4 inh – inhibitors of human RGS4. 310,000 compounds, 0.45% hits. P49798. B-score at 10 µM. AID 463165. HEK293 M3R/RGS4 inducible, Fluo-4 calcium flux; hits give high values; triggered by carbachol at its EC20;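 active means B-score, a plate-corrected calcium signal, over three deviations above library mean, with baseline fluorescence within five deviations of library mean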;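 further: RGS4 expression induced by doxycycline in cells with stable M3 receptor; B-score is computed from the integrated fluorescence ratio over baseline after carbachol; higher B-score means a larger calcium signal and so more RGS4 inhibition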
Target sequence (P49798 whole entry, looked up): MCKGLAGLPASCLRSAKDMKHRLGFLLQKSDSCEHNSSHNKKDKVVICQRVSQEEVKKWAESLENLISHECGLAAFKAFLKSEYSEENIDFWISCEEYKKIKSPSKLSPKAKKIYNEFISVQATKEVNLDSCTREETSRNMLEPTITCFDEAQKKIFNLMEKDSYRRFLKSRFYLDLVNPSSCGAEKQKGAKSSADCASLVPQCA
MrgX1 agonist – human MrgX1 receptor agonism, primary screen; Q96LB2; MrgX1-HEK293 cells, Fluo-4 calcium fluorescence, agonist mode; hits give high values; B-score at 10 µM; 310,000 compounds, 0.44% hits; AID 588627;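 active means calcium response B-score plate-corrected fluorescence ratio at least 3 library SD, with starting fluorescence B-score inside 5 SD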
Target sequence (Q96LB2 whole entry, looked up): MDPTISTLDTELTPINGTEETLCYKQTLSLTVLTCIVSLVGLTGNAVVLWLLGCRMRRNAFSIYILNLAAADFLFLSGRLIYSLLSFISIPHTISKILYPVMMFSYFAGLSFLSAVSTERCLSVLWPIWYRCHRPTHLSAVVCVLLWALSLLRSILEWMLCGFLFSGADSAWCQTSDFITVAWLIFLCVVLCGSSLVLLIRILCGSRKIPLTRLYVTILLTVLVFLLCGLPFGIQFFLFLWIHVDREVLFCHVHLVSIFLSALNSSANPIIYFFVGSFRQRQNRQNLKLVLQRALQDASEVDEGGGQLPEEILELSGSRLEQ
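Material – MrgX1-expressing HEK293 cells · Input – 15,000 cells seeded per well · Dosing – compound as first of three additions · Times – overnight seeding, then 1 h dark dye loading · Measured by – kinetic Fluo-4 NW fluorescence of intracellular calcium · Read-out – B-scored fluorescence response ratio · Benchmarks – positive and negative control wells on each plate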
MrgX1 PAM – human MrgX1 positive allosteric modulation, primary screen. Q96LB2. MrgX1-HEK293, Fluo-4 calcium flux, FDSS; hits give high values. 310,000 compounds, 0.63% hits. B-score at 10 µM;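 active means plate-corrected calcium response at least 3 library SD above typical, normal starting fluorescence, not activating the receptor alone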;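 further: compound read alongside a low EC10 to EC30 dose of BAM8-22 agonist; peak minus trough fluorescence over baseline measured at the second addition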
MrgX1 antagonist – antagonists of human MrgX1 receptor; Q96LB2; 310,000 compounds, 1.3% hits; B-score at 10 µM; MRGX1-HEK293 calcium flux, Fluo-4, BAM8-22 antagonism; hits give low values;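 active means calcium-response B-score plate-corrected more than 3 library SD below zero, starting fluorescence within 5 deviations, no agonist response on first addition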;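 further: peak minus trough fluorescence over baseline after final BAM8-22 challenge near maximal dose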
MrgX1 ag reconf – human MrgX1 agonism, re-confirmation screen; shares compounds with MrgX1 agonist; MrgX1-HEK293, Fluo-4 calcium fluorescence, FDSS; activation, % at 10 µM; 600 compounds, 78% hits; AID 602412;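 active means calcium signal rise, corrected for plate position, at least 3 library SD high, with starting brightness within 5 such deviations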
HEK293 Ca flux – MrgX1 antagonist counter-screen hit in parental HEK293 cells | AID 624111 | shares compounds with MrgX1 antagonist | fluorescence ratio F(max-min)/F0 at 10 µM | Fluo-4 calcium fluorescence, FDSS | 4,000 compounds, 2% hits;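 active means duplicate-averaged calcium fluorescence ratio at least three times the standard deviation of buffer wells, a nonspecific response in parental cells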
HEK293 Ca counter – counter-screen for MrgX1 allosteric activators: effect in parental HEK293 cells; shares compounds with MrgX1 antagonist; parental HEK293 calcium flux, Fluo-4 fluorescence ratio; hits give high values; fluorescence ratio F(max-min)/F0 at 10 µM; 4,000 compounds, 0.4% hits;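 active means calcium fluorescence ratio, averaged over duplicates, at least 3 SD of the buffer-well ratio, meaning a nonspecific response in receptor-free cells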;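 further: untransfected parental HEK293 lacking MrgX1 used as counterscreen for MrgX1 allosteric activators; fluorescence change taken during the second addition on a kinetic imager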
HEK293 Ca cntr2 – counter-screen for MrgX1 activators: effect in parental HEK293 cells. 4,000 compounds, 8.7% hits. fluorescence ratio F(max-min)/F0 at 10 µM. shares compounds with MrgX1 antagonist. Fluo-4 calcium fluorescence (FDSS); hits give high values;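 active means calcium fluorescence ratio at least three times the spread of buffer wells, meaning a non-specific response in parental cells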
* marks the source's active call; other numbers are inactive results; i = inactive; / = no result given. Compounds with a hit are over-represented: about 3.5% of the library has one in this group of screens.

SMILES	RGS4 pot	RGS4 inh	MrgX1 agonist	MrgX1 PAM	MrgX1 antagonist	MrgX1 ag reconf	HEK293 Ca flux	HEK293 Ca counter	HEK293 Ca cntr2
O=C(CN(CCc1ccccc1)S(=O)(=O)c1ccc(Br)cc1)N/N=C/c1ccc2c(c1)OCO2	i	i	i	i	i	/	/	/	/
CC1=Nc2ccc(C)c3nc(C)cc(c23)N1c1ccc(C)cc1	i	i	38*	i	i	191%*	i	i	i
Cc1cc(/C=C(\C#N)c2nc3ccccc3[nH]2)c(C)n1C	i	i	i	i	i	/	/	/	/
c1ccc2c(c1)nc(Nc1ccc3c(c1)OCO3)c1nnnn12	i	i	30*	i	i	207%*	i	i	i
CCOc1ccccc1N(CC(=O)N1CCCCCC1)S(=O)(=O)c1ccc(C)cc1	i	i	34*	i	i	142%*	i	i	50*
CCCn1nnc(NCc2ccc(OCc3cccs3)c(OC)c2)n1	i	i	i	i	i	/	/	/	/
Nc1nc(-c2cccs2)c(NC(=O)c2ccccc2)s1	i	i	i	i	i	/	/	/	/
CC1=C(C(=O)Nc2ccccc2)C(c2ccco2)C(C#N)=C(SCc2ccccc2)N1 (stereo not drawn)	i	i	i	i	i	/	/	/	/
Cc1cccc(C)c1NC(=O)COC(=O)c1cccc2c1C(=O)c1ccccc1C2=O	i	i	i	i	i	/	/	/	/
COc1ccc(-c2csc(NC(=O)CS(=O)(=O)c3ccc(F)cc3)n2)cc1OC	i	i	55*	i	i	i	i	i	i
COc1cc2ccccc2cc1C(=O)Nc1ccc(N2CCN(C(=O)C(C)C)CC2)cc1	i	i	i	i	i	/	/	/	/
O=C1c2ccccc2NC(c2ccc3c(c2)OCCO3)N1c1ccc2c(c1)OCCO2 (stereo not drawn)	i	i	i	i	i	/	/	/	/
O=C(Nc1ccc(Cl)cc1Cl)c1ccc2c(=O)n3c(nc2c1)CCC3	i	i	85*	i	i	462%*	i	i	107*
Cc1cccc2c1N(CCCOc1ccccc1)C(=O)C2=O	i	i	35*	i	i	251%*	i	i	50*
Cc1cc2cc(CN(CCN(C)C)C(=S)NCc3ccco3)c(=O)[nH]c2cc1C	i	i	i	i	i	/	/	/	/
Cc1ccccc1C(=O)NNC(=S)NC(=O)c1ccc(Cl)cc1Cl	-10*	i	172*	i	i	776%*	i	i	154*
O=c1c2cc(Br)ccc2nc(-c2ccc(Cl)cc2)n1O	i	i	143*	i	i	661%*	i	i	129*
CCN(Cc1ccccc1)S(=O)(=O)c1ccc(C(=O)N(CCCN(C)C)c2nc3cc(C)cc(C)c3s2)cc1	i	i	i	i	i	/	/	/	/
O=C(Nc1cccnc1)c1cc(-c2ccccc2)on1	i	i	i	i	i	/	/	/	/
O=C(NCCc1ccc(F)cc1)c1ccc2c(=O)n3c(nc2c1)CCC3	i	i	32*	i	i	217%*	i	i	52*
COc1ccc(/C=C2\NC(=S)N(CC3CCCO3)C2=O)c(OC)c1 (stereo not drawn)	i	i	i	i	i	/	/	/	/
COc1ccc2c(c1OC)C(=O)N(c1cccc(NC(C)=O)c1)C2	i	i	27*	i	i	119%*	i	i	i
CCc1ccc(C2CC(c3ccc(C)cc3)Nc3nc(N)nn32)cc1 (stereo not drawn)	i	i	i	i	i	/	/	/	/
Cc1cc2ccccc2nc1SCC(=O)N1c2ccccc2CC1C (stereo not drawn)	i	i	i	i	i	/	/	/	/
O=C(N/N=C/c1cc([N+](=O)[O-])cc(Br)c1O)C12CC3CCC(CC(C3)C1)C2	i	i	73*	i	i	175%*	i	i	92*
SMILES	RGS4 pot	RGS4 inh	MrgX1 agonist	MrgX1 PAM	MrgX1 antagonist	MrgX1 ag reconf	HEK293 Ca flux	HEK293 Ca counter	HEK293 Ca cntr2
COc1ccc(C(=O)NC(=S)NNC(=O)c2c(-c3ccccc3)noc2C)cc1OC	i	i	81*	i	i	222%*	i	i	51*
CCOc1ccc(NC2=NCC(=O)N2CCc2ccccc2)cc1	i	i	27*	i	i	122%*	i	i	i
CCOc1ccc(S(=O)(=O)NCCC(=O)N(C)CC(=O)Nc2ccc(OC)cc2)cc1	i	i	i	i	i	/	/	/	/
COc1cc(C(=O)NC(=S)NNC(=O)[C@H]2C[C@@H]2c2ccccc2)cc(OC)c1OC	i	i	96*	i	i	386%*	i	i	76*
CCC1c2ccc(C)n2CCN1C(=O)Nc1ccccc1C(=O)OC (stereo not drawn)	i	i	29*	i	i	i	i	i	i
COC(=O)CSc1nc(C)cc(C(F)(F)F)c1C#N	i	i	i	i	i	/	/	/	/
CCOC(=O)Nc1ccc2c(c1)N(C(=O)N(CC)CC)c1ccccc1CC2	i	i	38*	i	i	161%*	i	i	47*
CCOc1cc(C#N)ccc1OCC(=O)N1CCc2ccccc2C1	i	i	i	i	i	/	/	/	/
Cc1cc2nc3ccc(N(C)C)cc3nc2cc1N	i	i	26*	i	i	259%*	i	i	i
CNC(=O)[C@@]1(C)C=C[C@@H](Cc2ccccc2)N1C(=O)OC	i	i	i	i	i	/	/	/	/
O=C(COC(=O)[C@H](Cc1ccccc1)NC(=O)c1cccs1)NC1CCCCC1	i	i	30*	i	i	195%*	i	i	46*
CCOC(=O)c1c(C=O)c2ccccc2n1CC	i	i	i	i	i	/	/	/	/
CCOc1ccc(S(=O)(=O)N2CCN(C(=O)CCOc3ccccc3C)CC2)cc1	i	i	i	i	i	/	/	/	/
Cc1onc(-c2ccccc2)c1C(=O)NNC(=S)NC(=O)c1ccc(Cl)cc1Cl	i	i	180*	i	i	714%*	i	i	115*

Bioassay records as filed in PubChem BioAssay.
